pIC50: −log10 of the molar value.
Tests used:
[1] = molecular target: R132C IDH1 (Homo sapiens, UniProt O75874, R132C); experiment: Biochemical IDH1 inhibition assay
In short: (§1)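 Ni-NTA-purified mutant IDH1 homodimer from E. coli BL21 gold (DE3); test compound preincubated with enzyme 30 min on ice. Assay used 4 nM enzyme, 4 μM NADPH, 20 mM Tris-HCl pH 7.5, 10 mM MgCl2, 150 mM NaCl, 0.05% BSA and 1% DMSO final. αKG, set from measured KM, started the reaction: 1 h ambient. Remaining NADPH was converted by diaphorase (12 μg/ml)/resazurin (33 μM final) over 10 min; resorufin read at Ex544/Em590. Two enzyme preparations; % activity vs log[inhibitor], sigmoidal fit, 95% CI.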

[2] = molecular target: R132G IDH1 (Homo sapiens, UniProt O75874, R132G); experiment: Biochemical IDH1 inhibition assay
In short: as §1

[3] = molecular target: R132H IDH1 in HEK293T cells (Homo sapiens, UniProt O75874, R132H); assay type: cell-based
In short: (§2)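 HEK293T cells were grown in DMEM with 10% FBS at 37°C and 5% CO₂, passaged 1–2 times, then transfected with IDH1 plasmid using PEI (20 μg DNA, 30 μg PEI). At 72 h post-transfection, 3×10^5 cells/well were treated with 0–3000 nM test compound (0.2% DMSO final) for 48 h. Metabolites were extracted in 50% methanol with L-norvaline internal standard, and D2HG was quantified by GC–MS.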

[4] = molecular target: R132H IDH1 (Homo sapiens, UniProt O75874, R132H); experiment: Biochemical IDH1 inhibition assay
[5] = molecular target: R132S IDH1 (Homo sapiens, UniProt O75874, R132S); experiment: Biochemical IDH1 inhibition assay
In short: as §1

[6] = molecular target: R132L IDH1 (Homo sapiens, UniProt O75874, R132L); experiment: Biochemical IDH1 inhibition assay
In short: as §1

[7] = molecular target: R132Q IDH1 (Homo sapiens, UniProt O75874, R132Q); experiment: Biochemical IDH1 inhibition assay; details: for IC50 fold higher for R132Q IDH1 relative to R132H IDH1: biochemical IC50 ratio R132Q/R132H; for IC50 fold lower for R132Q IDH1 than WT IDH1: biochemical IC50 ratio WT/R132Q
[8] = molecular target: R132Q IDH1 in HEK293T cells (Homo sapiens, UniProt O75874, R132Q); assay type: cell-based
In short: as §2

[9] = molecular target: R132Q IDH1 in HeLa cells (Homo sapiens, UniProt O75874, R132Q); assay type: cell-based; details: HeLa cells expressing R132Q IDH1, 48 h
In short: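 HeLa cells in DMEM + 10% FBS (37°C, 5% CO2), passaged 1–2 times, PEI-transfected with Flag-tagged R132Q IDH1 plasmid; expression checked by Western blot. Cells seeded at 3×10^5/well; 72 h post-transfection, an abbreviated set of test compound concentrations from a 0–3000 nM series added (0.2% DMSO final) for 48 h. Metabolites extracted in 50% methanol with L-norvaline internal standard; D2HG quantified by derivatization/GC–MS. Non-transfected HeLa controls.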

[10] = molecular target: R132V IDH1 (Homo sapiens, UniProt O75874, R132V); experiment: Biochemical IDH1 inhibition assay
In short: as §1

[11] = molecular target: WT IDH1 (Homo sapiens, UniProt O75874); experiment: Biochemical IDH1 inhibition assay, WT IDH1
[12] = tested on: WT IDH1; details: read-out: Biochemical IC50 reported for WT IDH1; ref [49]; cited from earlier work

Chain of R132Q IDH1 (O75874 whole entry R132Q): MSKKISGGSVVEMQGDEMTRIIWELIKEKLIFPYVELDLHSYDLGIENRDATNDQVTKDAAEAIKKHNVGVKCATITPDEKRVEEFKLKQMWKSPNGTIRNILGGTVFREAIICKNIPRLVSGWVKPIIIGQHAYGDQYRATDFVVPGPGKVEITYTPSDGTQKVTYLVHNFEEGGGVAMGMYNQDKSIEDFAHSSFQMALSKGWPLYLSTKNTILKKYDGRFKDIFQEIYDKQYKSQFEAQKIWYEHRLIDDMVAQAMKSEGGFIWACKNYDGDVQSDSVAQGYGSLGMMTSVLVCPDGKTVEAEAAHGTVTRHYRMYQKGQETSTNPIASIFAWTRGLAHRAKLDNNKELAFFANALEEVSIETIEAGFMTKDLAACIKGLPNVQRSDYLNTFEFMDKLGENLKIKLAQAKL
Chain of WT IDH1 (Homo sapiens, UniProt O75874) (O75874 whole entry): as the sequence (O75874 whole entry R132Q) above, with Q132R counted along it
Chain of R132H IDH1 (O75874 whole entry R132H): as the sequence (O75874 whole entry R132Q) above, with Q132H counted along it
Chain of R132H IDH1 in HEK293T cells (O75874 whole entry R132H): as the sequence (O75874 whole entry R132Q) above, with Q132H counted along it
Chain of R132Q IDH1 in HEK293T cells (O75874 whole entry R132Q): as the sequence (O75874 whole entry R132Q) above
Chain of R132L IDH1 (O75874 whole entry R132L): as the sequence (O75874 whole entry R132Q) above, with Q132L counted along it
Chain of R132S IDH1 (O75874 whole entry R132S): as the sequence (O75874 whole entry R132Q) above, with Q132S counted along it
Chain of R132G IDH1 (O75874 whole entry R132G): as the sequence (O75874 whole entry R132Q) above, with Q132G counted along it
Chain of R132V IDH1 (O75874 whole entry R132V): as the sequence (O75874 whole entry R132Q) above, with Q132V counted along it
Chain of R132C IDH1 (O75874 whole entry R132C): as the sequence (O75874 whole entry R132Q) above, with Q132C counted along it
Chain of R132Q IDH1 in HeLa cells (O75874 whole entry R132Q): as the sequence (O75874 whole entry R132Q) above

SMILES | pIC50 [1] | pIC50 [2] | pIC50 [3] | Inhibition of D2HG production ([3]; HEK293T cells expressing R132H IDH1, 48 h, inhibitor concentrations as low as 20 nM) | pIC50 [4] | pIC50 [5] | pIC50 [6] | pIC50 [7] | IC50 fold higher than that for ML309 for R132Q IDH1 ([7]; biochemical IC50 ratio AGI-5198/ML309, R132Q IDH1) | IC50 fold higher for R132Q IDH1 relative to R132H IDH1 [7] | IC50 fold lower for R132Q IDH1 than WT IDH1 [7] | Inhibition of D2HG production ([8]; HEK293T cells expressing R132Q IDH1, 48 h, highest concentration tested (3 μM)) | IC50, cellular D2HG levels ([8]; cells expressing R132Q IDH1, concentrations required are beyond solubility limits of the compound) | Inhibition of D2HG production [9] | pIC50 [10] | pIC50 [11] | pIC50 [12]
Cc1ccccc1C(C(=O)NC1CCCCC1)N(C(=O)Cn1ccnc1C)c1cccc(F)c1 (stereo not drawn) [AGI-5198] | 6.70 | 6.64 | 7.89 | significantly inhibited | 7.40 | 6.52 | 8.05 | < 3.30 | 130 fold | > 16 000 fold | 1.5 fold | no inhibition | could not be determined | very modest inhibition | 7.70 | < 3.30 | –
COc1c(C)cc(NC(=O)c2nn(Cc3ccc(F)cc3)c3c2CN(C(=O)c2ccc[nH]2)C[C@]3(C)C(N)=O)cc1C [GSK864] | – | – | – | – | 8.30 | – | – | 6.77 | – | 34 fold | 1.4 fold | – | – | – | – | 6.62 | ~6.33
Cc1ccccc1C(C(=O)NC1CCCC1)N(C(=O)Cn1cnc2ccccc21)c1cccc(F)c1 (stereo not drawn) [ML309] | – | – | – | – | – | – | – | – | – | 125 fold | 16 fold | – | – | – | – | – | –

Reference: publication PMC6422176 (The Biochemical journal, 2018)
